Test results published in ChEMBL document CHEMBL1157638, “Fluorescent epigenetic small molecule induces expression of the tumor suppressor ras-association domain family 1A and inhibits human prostate xenograft” (J Med Chem, 2010).
Active and inactive are the calls of the source. No cut-off for these calls is given here.

Tests used:
SK-MEL-5 [1] = experiment: Growth inhibition of human SK-MEL-5 cells assessed as cell growth at 1 uM relative to untreated control; type: functional; conditions: read-out: Activity
SK-MEL-5 [2] = experiment: Growth inhibition of human SK-MEL-5 cells assessed as cell growth at 10 uM relative to untreated control; type: functional; conditions: read-out: Activity
MOLT-4 = experiment: Growth inhibition of human MOLT4 cells assessed as cell growth at 10 uM relative to untreated control; type: functional; conditions: read-out: Activity
NCI-H460 [3] = experiment: Growth inhibition of human NCI-H460 cells; type: functional
LOX IMVI = experiment: Growth inhibition of human LOXIMVI cells; type: functional
T47D = experiment: Growth inhibition of human T47D cells assessed as cell growth at 100 nM relative to untreated control; type: functional; conditions: read-out: Activity
OVCAR-5 [4] = experiment: Growth inhibition of human OVCAR5 cells assessed as cell growth at 10 nM relative to untreated control; type: functional; conditions: read-out: Activity
[5] = target: DNA (cytosine-5)-methyltransferase 3B (Homo sapiens) (UniProt Q9UBC3); experiment: Binding affinity to DNMT3b in human PC3 cells cytoplasm at 5 uM after 6 hrs by antibody staining; type: cell-based; conditions: PC-3
Method in brief: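 PC-3 cells were plated overnight on fibronectin/[…]-coated slides and treated with 5 μM compound or DMSO for 1-6 h. Cells were PBS-washed, fixed in 4% formaldehyde, and stained with propidium iodide (nuclei) and anti-DNMT3a or anti-DNMT3b antibody. The compound was excited at 725 nm by multiphoton laser and imaged through a 500-550 nm filter by confocal microscopy.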

SK-MEL-28 [6] = experiment: Growth inhibition of human SK-MEL-28 cells assessed as cell growth at 100 nM relative to untreated control; type: functional; conditions: read-out: Activity
HCT-116 = experiment: Growth inhibition of human HCT116 cells assessed as cell growth at 10 nM relative to untreated control; type: functional; conditions: read-out: Activity
Method in brief: (§1)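 Run externally at the National Cancer Institute as a 59-cell-line panel screen, with concentrations up to 100 μM. Growth was scored relative to control, where negative growth or total cell kill was possible. Data are in the Supporting Information.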

UACC-62 [7] = experiment: Growth inhibition of human UACC62 cells assessed as cell growth at 10 uM relative to untreated control; type: functional; conditions: read-out: Activity
NCI-H460 [8] = experiment: Growth inhibition of human NCI-H460 cells assessed as cell growth at 1 nM relative to untreated control; type: functional; conditions: read-out: Activity
SW-620 = experiment: Growth inhibition of human SW620 cells assessed as cell growth at 1 uM relative to untreated control; type: functional; conditions: read-out: Activity
NCI-H23 = experiment: Growth inhibition of human NCI-H23 cells; type: functional
786-0 = experiment: Growth inhibition of human 786-0 cells assessed as cell growth at 1 nM relative to untreated control; type: functional; conditions: read-out: Activity
BT-549 = experiment: Growth inhibition of human BT549 cells assessed as cell growth at 100 nM relative to untreated control; type: functional; conditions: read-out: Activity
EKVX = experiment: Growth inhibition of human EKVX cells assessed as cell growth at 1 nM relative to untreated control; type: functional; conditions: read-out: Activity; method in brief: as §1
OVCAR-5 [9] = experiment: Growth inhibition of human OVCAR5 cells; type: functional
PC-3 = experiment: Growth inhibition of human PC3 cells assessed as cell growth at 10 uM relative to untreated control; type: functional; conditions: read-out: Activity
A549 [10] = experiment: Growth inhibition of human A549 cells assessed as cell growth at 1 uM relative to untreated control; type: functional; conditions: read-out: Activity
Mus musculus = experiment: Toxicity in BALB/c mouse up to 550 mg/kg, po; type: organism-based; design: dose 550 mg/kg, route oral; conditions: in vivo
U-251 = experiment: Growth inhibition of human U251 cells assessed as cell growth at 1 uM relative to untreated control; type: functional; conditions: read-out: Activity
MDA-MB-231 = experiment: Growth inhibition of human MDA-MB-231 cells assessed as cell growth at 1 nM relative to untreated control; type: functional; conditions: read-out: Activity
SF-295 = experiment: Growth inhibition of human SF295 cells assessed as cell growth at 100 nM relative to untreated control; type: functional; conditions: read-out: Activity
OVCAR-4 = experiment: Growth inhibition of human OVCAR4 cells assessed as cell growth at 100 nM relative to untreated control; type: functional; conditions: read-out: Activity
[11] = Growth inhibition of human Hs 578T cells assessed as cell growth at 1 nM relative to untreated control; type: functional; conditions: read-out: Activity
UACC-62 [12] = experiment: Growth inhibition of human UACC62 cells; type: functional
SR [13] = experiment: Growth inhibition of human SR cells assessed as cell growth at 100 nM relative to untreated control; type: functional; conditions: read-out: Activity
SK-OV-3 = experiment: Growth inhibition of human SKOV3 cells assessed as cell growth at 100 nM relative to untreated control; type: functional; conditions: read-out: Activity
HL-60(TB) = experiment: Growth inhibition of human HL-60(TB) cells assessed as cell growth at 1 uM relative to untreated control; type: functional; conditions: read-out: Activity
[14] = Growth inhibition of human Hs 578T cells; type: functional
OVCAR-5 [15] = experiment: Growth inhibition of human OVCAR5 cells assessed as cell growth at 100 nM relative to untreated control; type: functional; conditions: read-out: Activity
NCI-H522 = experiment: Growth inhibition of human NCI-H522 cells assessed as cell growth at 100 nM relative to untreated control; type: functional; conditions: read-out: Activity
SF-268 = experiment: Growth inhibition of human SF268 cells assessed as cell growth at 10 uM relative to untreated control; type: functional; conditions: read-out: Activity
SN12C [16] = experiment: Growth inhibition of human SN12C cells; type: functional
NCI/ADR-RES = experiment: Growth inhibition of human NCI/ADR-RES cells assessed as cell growth at 100 nM relative to untreated control; type: functional; conditions: read-out: Activity
UACC-62 [17] = experiment: Growth inhibition of human UACC62 cells assessed as cell growth at 1 nM relative to untreated control; type: functional; conditions: read-out: Activity
M14 = experiment: Growth inhibition of human M14 cells assessed as cell growth at 10 nM relative to untreated control; type: functional; conditions: read-out: Activity
A549 [18] = experiment: Growth inhibition of human A549 cells assessed as cell growth at 10 nM relative to untreated control; type: functional; conditions: read-out: Activity
UO-31 = experiment: Growth inhibition of human UO31 cells; type: functional
OVCAR-8 = experiment: Growth inhibition of human OVCAR8 cells; type: functional
SR [19] = experiment: Growth inhibition of human SR cells assessed as cell growth at 10 nM relative to untreated control; type: functional; conditions: read-out: Activity
SK-MEL-28 [20] = experiment: Growth inhibition of human SK-MEL-28 cells assessed as cell growth at 10 nM relative to untreated control; type: functional; conditions: read-out: Activity
SNB-19 = experiment: Growth inhibition of human SNB19 cells assessed as cell growth at 1 uM relative to untreated control; type: functional; conditions: read-out: Activity
SN12C [21] = experiment: Growth inhibition of human SN12C cells assessed as cell growth at 10 uM relative to untreated control; type: functional; conditions: read-out: Activity
[22] = read-out: LC50 (the source's name)

COc1ccc2c(c1)[nH]c1c(C)c(OS(=O)(=O)c3cccc4c(N(C)C)cccc34)ccc12
growth at 1 µM (SK-MEL-5 [1]): -3% | growth at 10 µM (SK-MEL-5 [2]): -28% | growth at 10 µM (MOLT-4): 7% | GI50 (NCI-H460 [3]): 3.46 µM | TGI (NCI-H460 [3]): 55.5 µM | CC50 (NCI-H460 [3]; [22]): > 100 µM | GI50 (LOX IMVI): 48.4 µM | TGI (LOX IMVI): > 100 µM | CC50 (LOX IMVI; [22]): > 100 µM | growth at 0.1 µM (T47D): 82% | growth at 0.01 µM (OVCAR-5 [4]): 106% | Activity [5]: Active | growth at 0.1 µM (SK-MEL-28 [6]): 75% | growth at 0.01 µM (HCT-116): 106% | growth at 10 µM (UACC-62 [7]): 29% | growth at 0.001 µM (NCI-H460 [8]): 102% | growth at 1 µM (SW-620): 24% | GI50 (NCI-H23): 4.08 µM | TGI (NCI-H23): > 100 µM | CC50 (NCI-H23; [22]): > 100 µM | growth at 0.001 µM (786-0): 101% | growth at 0.1 µM (BT-549): 93% | growth at 0.001 µM (EKVX): 99% | GI50 (OVCAR-5 [9]): 56.1 µM | TGI (OVCAR-5 [9]): > 100 µM | CC50 (OVCAR-5 [9]; [22]): > 100 µM | growth at 10 µM (PC-3): 7% | growth at 1 µM (A549 [10]): 31% | Activity (Mus musculus): Non-toxic | growth at 1 µM (U-251): 25% | growth at 0.001 µM (MDA-MB-231): 97% | growth at 0.1 µM (SF-295): 69% | growth at 0.1 µM (OVCAR-4): 87% | growth at 0.001 µM [11]: 105% | GI50 (UACC-62 [12]): 3.39 µM | TGI (UACC-62 [12]): > 100 µM | CC50 (UACC-62 [12]; [22]): > 100 µM | growth at 0.1 µM (SR [13]): 95% | growth at 0.1 µM (SK-OV-3): 99% | growth at 1 µM (HL-60(TB)): -9% | GI50 [14]: 36.3 µM | TGI [14]: 93.7 µM | CC50 [14, 22]: > 100 µM | growth at 0.1 µM (OVCAR-5 [15]): 103% | growth at 0.1 µM (NCI-H522): 100% | growth at 10 µM (SF-268): 27% | GI50 (SN12C [16]): 11.3 µM | TGI (SN12C [16]): > 100 µM | CC50 (SN12C [16]; [22]): > 100 µM | growth at 0.1 µM (NCI/ADR-RES): 93% | growth at 0.001 µM (UACC-62 [17]): 89% | growth at 0.01 µM (M14): 105% | growth at 0.01 µM (A549 [18]): 97% | GI50 (UO-31): 13.6 µM | TGI (UO-31): > 100 µM | CC50 (UO-31; [22]): > 100 µM | GI50 (OVCAR-8): 79.6 µM | TGI (OVCAR-8): > 100 µM | CC50 (OVCAR-8; [22]): > 100 µM | growth at 0.01 µM (SR [19]): 91% | growth at 0.01 µM (SK-MEL-28 [20]): 87% | growth at 1 µM (SNB-19): 45% | growth at 10 µM (SN12C [21]): 30%
